OX1R antag-1: human HCRTR1 antagonism | CHO/OX1R cells, Fluo-8 calcium fluorescence, orexin A | inhibition, % at 5 µM | actives 0.43% (n = 330,000);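 active = inhibition above its plate's threshold, mean inhibition of all tested compounds on the plate plus 3 SD, cut at about 37% in these data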;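 also: 0% = orexin A challenge wells and 100% = SB-334867-A antagonist wells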
Target sequence (O43613 whole entry, looked up): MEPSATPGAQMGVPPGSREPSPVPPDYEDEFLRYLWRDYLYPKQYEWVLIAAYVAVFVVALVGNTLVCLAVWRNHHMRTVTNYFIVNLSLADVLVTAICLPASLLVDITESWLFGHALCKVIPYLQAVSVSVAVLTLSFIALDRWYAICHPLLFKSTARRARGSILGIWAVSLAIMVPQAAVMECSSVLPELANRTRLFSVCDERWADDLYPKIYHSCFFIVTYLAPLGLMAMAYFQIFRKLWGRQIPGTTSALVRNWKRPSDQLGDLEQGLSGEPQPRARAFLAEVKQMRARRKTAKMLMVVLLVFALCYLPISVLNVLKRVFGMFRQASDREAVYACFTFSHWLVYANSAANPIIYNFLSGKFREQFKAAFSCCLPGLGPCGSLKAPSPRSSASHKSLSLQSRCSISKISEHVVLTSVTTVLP
TAAR1 ag: human TAAR1 agonism | CHO RD-HGA16 TAAR1, Fluo-8 calcium fluorescence; vehicle wells 0%, saturating PEA agonist 100% | Q96RJ0 | actives 0.99% (n = 360,000) | activation, % at 3 µM;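 active = activation above the mean activation of all test compounds in the run plus 3 SD, cut at about 38% in these data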
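Assay system – CHO-derived RD-HGA16 cells with stable Gα16 and human TAAR1 · Compound dosing – one-point dosing at 3 µM (nominal) · Incubation – 17-24 h seeding, 75 min 37 °C dye, 30 min RT · Measured by – kinetic Fluo-8 calcium fluorescence · Control set – DMSO vehicle as 0%, PEA at EC100 as 100% · Repeats – single well for each compound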
CHO parental Ca: counter-screen for OX1R antagonists: effect in parental CHO cells; parental CHO-K1, ATP-induced calcium, Fluo-8 fluorescence; inhibition, % at 5.6 µM; actives 0.63% (n = 330,000);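 active = inhibition above that plate's mean sample inhibition plus 3 SD, cut at about 26% in these data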;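 also: 0% = ATP-challenged DMSO wells and 100% = DMSO wells without ATP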
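Material: Parental CHO cells | Reagent: ATP | Compound dosing: Single nominal dose of 5.6 µM per compound | Detection: Intracellular calcium via Fluo-8 no-wash fluorescent dye | Read-out: % inhibition of ATP-induced calcium mobilization | Benchmarks: Low control ATP plus DMSO, high control DMSO only | Replicates: Singlicate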
OX1R antag-2: OX1R (human) antagonism; O43613; OX1R-expressing cells, FRET antagonist read-out; inhibition, % at 6.6 µM; actives 1.8% (n = 330,000); AID 485270; in the data active = inhibition mostly above about 38%, no sharp cut-off; inactive = mostly below about 40%;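 also: 0% = agonist challenge alone and 100% = reference antagonist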
TAAR1 antag: antagonists of human TAAR1. CHO RD-HGA16 TAAR1, Fluo-8 calcium fluorescence, antagonist. actives 1.5% (n = 360,000). Q96RJ0. inhibition, % at 3 µM. AID 624466;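 active = inhibition above a per-plate cutoff, the mean inhibition of test compounds on that plate plus 3 SD, cut at about 49% in these data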;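 also: 0% = DMSO plus EC80 beta-PEA response and 100% = DMSO alone without agonist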
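Test system: hTAAR1-expressing CHO RD-HGA16 cells, Gα16-coupled; Probe or stimulus: EC80 β-phenethylamine stimulus; Compound dosing: single nominal final test compound concentration of 3 µM; Timing: 140 s kinetic read after compound, 140 s after agonist; Signal: Fluo-8 calcium-sensitive fluorescence; Measure: % inhibition of agonist calcium response; Controls: DMSO and EC80 PEA controls.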
TAAR1 ag conf: confirmation of human TAAR1 agonists; shares compounds with TAAR1 ag; CHO RD-HGA16 TAAR1, Fluo-8 calcium fluorescence; scaled: DMSO 0%, maximal phenethylamine 100%; activation, % at 3 µM; actives 82% (n = 2,400); AID 651783;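 active = activation above a cutoff set at the run's mean compound activation plus 3 SD, cut at about 39% in these data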
Ga16 ag counter: nonselective agonist in parental cells, TAAR1 agonist counter-screen | actives 50% (n = 2,400) | shares compounds with TAAR1 ag | activation, % at 3 µM | AID 651787 | CHO-Ga16 parental, Fluo-8 calcium fluorescence; normalized to maximal ATP response, DMSO zero;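 active = activation above the run cutoff, the mean activation over all tested wells plus 3 SD, cut at about 12% in these data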;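 also: 0% = DMSO wells and 100% = maximal ATP response on the peak over basal ratio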
TAAR1 desensitize: human TAAR1 agonist that also desensitizes the receptor | actives 46% (n = 2,400) | inhibition, % at 3 µM | CHO RD-HGA16 hTAAR1, Fluo-8 calcium, beta-PEA response inhibition | shares compounds with TAAR1 ag;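 active = inhibition above the run cutoff, the mean inhibition of all test compounds plus 3 SD, cut at about 49% in these data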;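 also: beta-PEA stimulus applied at its EC80; loss of beta-PEA calcium signal after compound pretreatment read as receptor desensitization; 0% = DMSO with beta-PEA at EC80 and 100% = DMSO alone without agonist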
Ga16 nonsel ant: nonselective Ga16 antagonist in TAAR1 agonist counter-screen | shares compounds with TAAR1 ag | CHO-Ga16 ATP-induced calcium, Fluo-8 fluorescence | inhibition, % at 3 µM | actives 39% (n = 2,400);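 active = inhibition above the plate's mean compound inhibition plus 3 SD, computed per plate, cut at about 22% in these data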;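 also: 0% = EC80 ATP with DMSO and 100% = DMSO wells without ATP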
Starred values were filed as active, the others as inactive; . = no result shown. The list is not random: actives were taken first. Their share in the collection is about 4%.

SMILES	OX1R antag-1	TAAR1 ag	CHO parental Ca	OX1R antag-2	TAAR1 antag	TAAR1 ag conf	Ga16 ag counter	TAAR1 desensitize	Ga16 nonsel ant
COc1ccc(NC(=O)/C(C#N)=C/c2cc(C)n(-c3ccc(N4CCOCC4)c([N+](=O)[O-])c3)c2C)cc1	-8	30	4	6	4	.	.	.	.
CCn1ccnc1C(O)(c1ccccc1)c1ccccc1	-13	2	5	-1	-24	.	.	.	.
O=C(CCS(=O)(=O)c1ccc2c(c1)NC(=O)CO2)NCCc1ccccc1	-12	66*	-2	9	27	62*	-1	5	-1
Cc1nc2ccc([N+](=O)[O-])cc2[nH]1	-20	4	-6	17	-7	.	.	.	.
CC(=O)OC1CCC2C3CCc4cc(OP(=O)(N5CC5)N5CC5)ccc4C3CCC12C (stereo not given)	.	0	.	.	-2	.	.	.	.
CC1CCCN(c2ccc(C(=O)NCc3ccc4c(c3)OCO4)cc2[N+](=O)[O-])C1 (stereo not given)	-6	2	-10	16	-4	.	.	.	.
O=C1C(O)=C(O)C(=O)c2ccccc21	0	4	7	13	-15	.	.	.	.
Cc1ccc(-c2c(C(=O)N/N=C/c3ccc(OC(C)C)cc3)nnn2-c2nonc2N)cc1	-14	130*	-30	47	70*	125*	94*	57*	46*
COc1ccc(C(=O)NC(=S)N2CCN(c3ccccc3OC)CC2)cc1OC	-12	0	-25	1	-29	.	.	.	.
Oc1c(C(c2ccc(F)cc2)N2CCc3ccccc3C2)sc2ncnn12 (stereo not given)	-14	.	-16	7	.	.	7	.	13
Cc1nc(N)c2c(Cc3cccc4ccccc34)nn(C(C)(C)C)c2n1	-48	47*	-43	20	-22	41*	7	-13	-14
CC(=O)c1cccc(NC(=O)N2CCc3ccccc3C2)c1	-25	56*	-15	3	19	62*	5	24	18
CCOc1ccc(-c2c(C(=O)N/N=C/c3ccc(Cl)cc3)nnn2-c2nonc2N)cc1	-36	107*	-21	-1	26	113*	70*	45	13
Cc1ccc(S(=O)(=O)Nc2ccc(NC(=O)c3c(F)c(F)c(F)c(F)c3F)cc2)cc1	69*	117*	44*	-6	66*	115*	71*	100*	67*
O=C(O)CCCN1C(=O)/C(=C/c2ccc(-c3nc4ccccc4s3)o2)SC1=S	1	72*	-5	2	82*	55*	39*	84*	67*
CCc1ccc(/C=C2/C(=O)N(c3ccccc3)C(=S)N2CC(=O)OC)s1	7	2	-3	18	-22	.	.	.	.
S=C(Nc1ccc(Cl)c(Cl)c1)NC1CCN(Cc2ccccc2)CC1	96*	112*	93*	0	74*	98*	57*	89*	67*
CCOC(=O)C1CCCN(C(c2ccccn2)c2c(C)[nH]c3ccccc23)C1 (stereo not given)	-39	67*	-11	13	71*	74*	2	84*	1
CCOc1ccccc1C(=O)Nc1ccc(NC(=O)c2ccccc2)cc1	-1	1	-11	16	3	.	.	.	.
Cc1cc(=O)c2c(ccc3c(=O)cc(C)[nH]c32)[nH]1	.	3	.	.	-30	.	.	.	.
CC(=O)Nc1cccc(/C(C)=N/Nc2nc3ccccc3s2)c1	6	9	-15	33	20	.	.	.	.
CS(=O)(=O)N(CC(=O)N1CCc2ccccc2C1)c1cccc([N+](=O)[O-])c1	-18	60*	-6	10	-2	54*	2	13	11

Screening data: PubChem BioAssay, The Scripps Research Institute Molecular Screening Center
